Bioassay records: PubChem, several laboratories
Many of the other results were omitted from the sample, so hits are more common in it than they were.
T cruzi repl: T. cruzi replication inhibition; T. cruzi beta-gal in NIH3T3, luminescence, 90 h; inhibition, % (concentration not given with the values); AID 1885; actives 1.4% (n = 300,000);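 active = mean inhibition across valid replicates above about 55%, limit read from the data; inconclusive = mean below that limit but half or more replicates reach it; inactive = mean below it, under half of replicates reach it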;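 also: signal also drops with host cell toxicity which is not excluded here; higher percent means less beta-gal luminescence so fewer parasites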
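Read-out: Parasite load inhibition, % | Test system: Mouse NIH/3T3 fibroblasts infected with β-gal-expressing T. cruzi Tulahuen C4 | Amount: 5,000 cells/well | Medium: DMEM, 2% fetal bovine serum | Signal: GalScreen β-gal luminescence, detergent lysis, 60 min | Timing: 3 h attach, ≥90 h co-culture | Also added: Tulahuen C4 trypomastigotes, 5000/well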
L major viab: inhibitors of Leishmania major promastigote growth; Leishmania major promastigotes, resazurin fluorescence viability; inhibition, % at 10 µM; actives 9% (n = 200,000); AID 1063; in the data active = inhibition above about 50%;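 also: promastigotes grown with compound for 44 hours at 28 °C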
HSF1 inh: HSF1 inhibition. AID 2098. NIH3T3-HGL HSE-luciferase, MG132-induced, luminescence 8 h; active compounds read low. activity change, negative = inhibition, % at 7.5 µM (by protocol). actives 0.77% (n = 300,000);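 active = more than half of replicate wells show activity change below -50%, luminescence cut by over half; inconclusive = some wells, but at most half, below -50%; inactive = no replicate well below -50%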;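 also: luciferase reports HSF-1 transcriptional activity via heat shock element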
Hsp70 activator: transcriptional activators of Hsp70. actives 0.04% (n = 200,000). activation, % at 10 µM. HeLa Hsp70 promoter luciferase reporter, luminescence; scaled: vehicle 0, proteasome-inhibitor control 100%;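 active = activation above the mean across all tested compounds plus 3 SD, cutoff set per campaign, cut at about 5.5% in these data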
HSF-1 act: increases HSF-1 driven luciferase reporter signal; actives 1.7% (n = 300,000); AID 504408; NIH3T3-HGL HSF-1 luciferase reporter, MG132, 8 h; 100% = twice DMSO control signal; activation, % at 9 µM;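 active = mean replicate activation of at least 50% with a set share of replicates each reaching 50%; inconclusive = only one of those two conditions met; inactive = mean below 50% and too few replicates reaching it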
A number is an active result; - = inactive; ? = inconclusive; . = no result given.

SMILES	T cruzi repl	L major viab	HSF1 inh	Hsp70 activator	HSF-1 act
COc1cccc(C2C(C(=O)OCc3ccccc3)=C(C)Nc3ncnn32)c1OC (centres undefined)	-	91	-	-	-
COc1cc(-c2c(C#N)c(N)nc3[nH]c(=S)[nH]c(=O)c23)ccc1O	-	.	-	.	-
COCCCNc1nc2cc(OC)c(OC)cc2c2nc(-c3ccccc3)nn12	-	.	-	.	-
CCS(=O)(=O)c1ncc(Cl)c(C(=O)Nc2ccc(C)cc2)n1	79	.	-98	.	-
C/C=N\NC(=O)CNC(=O)CNC(=O)c1ccccc1	-	-	-	-	-
O=C(/C=C/c1ccccc1)c1ccc(NC2=NCCCS2)cc1	.	100.2	.	-	.
CN1c2ccc([N+](=O)[O-])cc2N(C)C1(C)c1ccccc1 (centres undefined)	57	.	-	.	-
Cc1cc(NC2CCCC2)n2ncc(-c3ccccc3)c2n1	-	.	-67	.	-
CN(C)CCCNC(=O)CCc1ncc(C(F)(F)F)cc1Cl	-	-	-	-	-
COc1cccc(C2CC(c3ccc(Br)cc3)=NN2C(=O)c2ccncc2)c1OC (centres undefined)	-	61.2	-	-	-
CC(NC(=S)NC1CCC(C(C)(C)C)CC1)c1ccccc1 (centres undefined)	?	.	-	.	-
CCOC(=O)N1CCN(c2cc(N3CCOCC3)c(F)cc2[N+](=O)[O-])CC1	-	-	-	-	-
O=C(O)c1cccc(NC(=S)NC(NC(=O)c2ccco2)C(Cl)(Cl)Cl)c1 (centres undefined)	-	.	-61	.	-
COc1ccc(NC(=O)CSc2nnc(C3CCCCC3)n2N)cc1	-	.	-	.	-
COc1ccc(C(NC(=O)c2cccnc2)c2cc(Cl)c3cccnc3c2O)cc1OC (centres undefined)	?	98.1	-	-	-
O=C(N/N=C/c1cc(Cl)cc([N+](=O)[O-])c1O)c1ccc2c(c1)OCO2	57	.	-	.	-
CC1(C)CC(N=c2cc(-c3ccccc3)oc3ccc(Cl)cc23)CC(C)(C)N1	-	100.6	-	-	-
CCN(C1CCCCC1)S(=O)(=O)c1ccc(S(=O)(=O)NCCc2ccncc2)cc1	?	-	-	-	-
CC(C)Oc1ccc(CNCC2(O)CCOC(C)(C)C2)cc1 (centres undefined)	-	-	-	-	-
O=C(Nc1ccc(C(=O)NC2CCCCC2)cc1)c1cccnc1	-	-	-	-	-
O=C(Cn1nc(Cc2cccnc2)c2ccccc2c1=O)N1CCN(C(=O)c2ccco2)CC1	-	73	-	-	-
C/C(=N\NC(=O)CN(c1ccccc1)S(=O)(=O)c1ccccc1[N+](=O)[O-])C(C)(C)C	-	90	-	-	-
CC1CCCN(C(=O)Cc2cn(Cc3cccc(Cl)c3)c3ccccc23)C1 (centres undefined)	55	97	-	-	-
O=C(O)c1ccc(N/N=C/c2ccc3c(c2)OCO3)cc1	-	-	-71	-	-
Cc1ccc(OCC(=O)NNC(=O)c2ccc3c(=O)n4c(nc3c2)CCC4)cc1	-	.	-	.	-
SMILES	T cruzi repl	L major viab	HSF1 inh	Hsp70 activator	HSF-1 act
Cn1c(/C=C/c2ccccc2[N+](=O)[O-])nc2ccccc2c1=O	-	.	-	.	-
Cc1cc(OCCNCCO)cc(C)c1Cl	-	66.3	-	-	-
CCOC(=O)Cc1ccc2sc(-c3ccccc3)nc2c1	-	-	-	-	92.4
O=C(/C=C/Nc1ccccc1Br)c1ccccn1	-	-	-60.6	-	-
Cc1noc(C)c1COc1ccc(C(=O)OCC(=O)NCCN2C(=O)CSC2=O)cc1	-	-	-	-	-
O=C(CSc1nnc2c3ccccc3c3ccccc3c2n1)Nc1ccccc1F	-	-	-	-	-
S=C(NCc1ccccc1)N1CCn2cccc2C1c1cccnc1 (centres undefined)	59	91	-	-	-
COc1ccccc1-c1nc(S(=O)(=O)c2ccccc2)c(N2CCCCC2)o1	-	.	-	.	52
OC1CCCN(Cc2ccc3ccc4cccc5ccc2c3c45)C1 (centres undefined)	-	78	.	-	.
COc1ccc(NC(=S)NCCN2CCOCC2)c(OC)c1	-	-	-	-	-
O=C1Nc2ccc(Cl)cc2[C@@](C#CC2CC2)(C(F)(F)F)O1	-	.	-	-	-
S=C(NCCCN1CCOCC1)Nc1ccc(Cl)cc1Cl	-	99	-	-	-
O=C(c1nc2nc(-c3cccs3)cc(C(F)(F)F)n2n1)N1CCN(Cc2ccccc2)CC1	-	-	-	-	-
C[n+]1c2n(c3ccccc31)N=C(c1cc(C(C)(C)C)c(O)c(C(C)(C)C)c1)CS2	61	100	-	-	-
N#CC1=C(Nc2ccccc2)SC=C(c2ccccc2)N=C1N1CCOCC1	-	-	-	-	-
CC(C)(C)n1nnnc1C(c1cccnc1)N(Cc1ccccc1)Cc1cccs1 (centres undefined)	-	95.7	-	-	-
COc1ccccc1C(=O)NNC(=O)C(=O)NC1CCCCC1	-	.	-	.	-
CC1CCCCN1CCCNC(=O)c1ccc(Br)cc1 (centres undefined)	-	.	-	.	-
COc1ccccc1NS(=O)(=O)c1cc(NC(=O)c2sccc2C)ccc1N1CCOCC1	-	.	-	.	-
CCOc1ccc2nc(N(CCN(CC)CC)C(=O)c3ccc([N+](=O)[O-])cc3)sc2c1	54.9	-	-	-	-
COc1ccc(/C=N/N2CCN(Cc3ccccc3)CC2)cc1	-	.	-	.	-
COc1ccc(-n2c(=O)c3c4c(sc3n(CC(N)=O)c2=O)CCCCC4)cc1	-	.	-	.	51.9
CCn1c(=O)n(CC)c2cc(N)ccc21	-	-	-	-	-
COC(=O)c1ccc(C)c(NC(=O)C(CCSC)NC(=O)c2cc(OC)c(OC)c(OC)c2)c1 (centres undefined)	-	.	-	.	-
COc1cc(NC(=O)CC(C)C)ccc1NC(=O)c1ccco1	-	-	-	-	54
SMILES	T cruzi repl	L major viab	HSF1 inh	Hsp70 activator	HSF-1 act
Cc1cc(C)n(-c2nc(NC(C)(C)C)nc(NC(C)(C)C)n2)n1	-	-	-	-	-
O=C(Nc1ccccc1Br)c1cc[n+]([O-])cc1	-	.	-	.	-
Cc1ccc(Oc2ncc(CN3CC(C)OC(C)C3)s2)cc1 (centres undefined)	-	52	-	-	-
O=C(NCCc1ccccc1)c1cc(=O)c2ccccc2o1	-	-	-	-	-
N#CC(Cc1ccc(OC(F)F)cc1)c1nc2ccccc2[nH]1 (centres undefined)	-	-	-	-	58.9
CC(=O)Nc1ccc(NC(=O)c2ccc(-n3c(C)ccc3C)cc2)cc1	-	68.5	-	-	-
N#Cc1cc(O)c(-n2nnc3ccccc32)cc1C#N	-	-	-	-	-
